{
  "source": "paper PMC5774632",
  "about": "(Science translational medicine, 2017)",
  "molecules": {"B1": {"name": "pegfilgrastim (protein, chains of the INN, looked up)", "chain": "TPLGPASSLPQSFLLKCLEQVRKIQGDGAALQEKLCATYKLCHPEELVLLGHSLGIPWAPLSSCPSQALQLAGCLSQLHSGLFLYQGLLQALEGISPELGPTLDTLQLDVADFATTIWQQMEELGMAPALQPTQGAMPAFASAFQRRAGGVLVASHLQSFLEVSYRVLRHLAQP", "modifications": "PEG"}},
  "key": {"[1]": {"test": "Terminal half-lives of SCLC standard of care chemotherapy agents", "type": "in vivo", "details": "4 half-lives"}, "[2]": {"details": "ref not given; cited from earlier work"}, "[3]": {"test": "Human safety and tolerability assessment, Phase I healthy volunteers", "type": "in vivo", "summary_of_the_method": "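Single-centre, double-blind, randomised, placebo-controlled (3:1) single-dose IV study in healthy adults aged 18–60, BMI 18–32 kg/m2, ≥50 kg. Doses were 6, 12, 24, 48, 96 or 192 mg/m2. Subjects stayed in clinic Day −1 to Day 5 and returned Days 7, 10 and 14. Monitoring covered AEs, clinical laboratory tests, vital signs, 12-lead ECG and physical examination. Toxicity was graded by CTCAE v4.0.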"}, "HSCs": {"tested_on": "HSCs", "test": "Serial 5FU treatment and competitive BM reconstitution assay", "type": "in vivo, mouse", "details": "for long-term reconstitution of PB lineages by donor HSCs, primary transplantation: vs 5FU only", "summary_of_the_method": "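Donors were female CD45.1 mice given 4 rounds of PBS or 150 mg/kg 5FU at 3-week intervals; some got 150 mg/kg test compound by gavage (vehicle 50 mM citrate, pH 4.0) 30 min before each 5FU. Eight weeks after the last dose, 500,000 donor BM cells plus 500,000 CD45.2 competitor cells went into C57BL/6 recipients irradiated with 2 × 540 rads. Five donors per group, five recipients each. Lineage chimerism was tracked in PB every 4 weeks for ≥16 weeks.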"}, "BM progenitors": {"tested_on": "BM progenitors", "test": "Single dose 5FU hematologic recovery and methylcellulose colony formation assay", "type": "in vivo, mouse"}, "BM HSCs": {"tested_on": "BM HSCs", "test": "H2B-GFP label dilution assay", "type": "in vivo, mouse", "summary_of_the_method": "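Adult homozygous H2B-GFP;M2-rtTA mice got 2 mg/ml doxycycline in drinking water for 6 weeks. Two weeks after withdrawal, vehicle or 150 mg/kg test compound was gavaged 12 h before vehicle or 150 mg/kg 5FU. BM was harvested 4 weeks after 5FU, and Lin−c-Kit+Sca-1+CD150+CD48− HSC H2B-GFP dilution was curve-fitted. PI = daughter cells per labelled HSC; log2(PI) = divisions. Mean ± SD, 3–6 mice, 3 experiments.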"}, "human BM HSPCs": {"tested_on": "human BM HSPCs", "test": "Human BM proliferation assay", "type": "in vivo", "details": "192 mg/m^2, 24 hours after dose", "summary_of_the_method": "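Healthy volunteers in the 192 mg/m2 single-IV-dose cohort each gave one bone marrow aspirate: predose (n = 5), 24 h (n = 3) or 32 h (n = 4). Lineages were identified by flow cytometry with CD45, CD34, CD14, CD11b, CD71 and CD61. Cell cycle phase (G0/G1 vs S/G2/M) came from DRAQ5 DNA content.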"}, "C57BL/6 mice": {"tested_on": "C57BL/6 mice", "test": "5FU survival assay", "type": "in vivo, mouse", "details": "for increase in median survival over controls / median survival: 100 mg/kg IP 12 h before each 5FU; for survival in serial 5FU assay: 10-day intervals", "summary_of_the_method": "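Female C57BL/6 mice, 8–10 weeks old, got 150 mg/kg 5FU IP once every 7 or 10 days. Test compound was given IP at 50 or 100 mg/kg at 30 minutes, 12 hours and/or 24 hours before each 5FU dose. Mice were monitored daily.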"}, "[4]": {"test": "Human PK study, first-in-human Phase I, single IV infusion", "type": "in vivo", "summary_of_the_method": "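Healthy volunteers got a single IV infusion (6–192 mg/m2), with blood sampled predose and at multiple later times. Plasma was spiked with D3-labelled internal standard and protein-precipitated with acetonitrile, then quantified by validated LC-MS/MS. Calibration was 0.5 to 1,000 ng/mL, weighted (1/x2) linear, LLOQ 0.5 ng/mL. PK parameters were derived by noncompartmental and compartmental methods.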"}, "murine HSPCs": {"tested_on": "murine HSPCs", "test": "In vivo G1T28 dose response and pharmacodynamic assay", "set-up": "species or system mouse", "summary_of_the_method": "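Female C57BL/6 mice, 8–10 weeks old, got a single IP dose of 50 or 100 mg/kg test compound. EdU 10 mg/kg IP followed at 0.5 to 168 h, and BM and thymus were harvested 2 h later. Surface-stained cells were live/dead-labelled, fixed in 5% formalin, permeabilised with saponin and click-stained with Alexa Fluor 555 azide. DNA was stained with 2 μg/ml DAPI before flow cytometry. n = 3–6 mice/dose/time point.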"}, "[5]": {"tested_on": "RB-expressing human cell lines", "details": "vast majority of RB-expressing human cell lines; cited from earlier work"}, "[6]": {"details": "after intraperitoneal injection; cited from earlier work"}, "[7]": {"details": "4 rounds of 5FU at 3-week intervals"}, "[8]": {"details": "G1T28 12 hours before single 5FU, 4 weeks after 5FU"}, "[9]": {"details": "single agent, 6 weeks after doxycycline removal"}, "[10]": {"details": "human, plasma, intravenous, 192 mg/m2"}, "[11]": {"details": "after G1T28 treatment, single IP 50 or 100 mg/kg"}},
  "data": [
    {"molecule": "COc1cc([C@@H]2c3cc4c(cc3[C@@H](O[C@@H]3O[C@@H]5CO[C@@H](C)O[C@H]5[C@H](O)[C@H]3O)[C@H]3COC(=O)[C@H]23)OCO4)cc(OC)c1O", "note": "[etoposide]", "values": [
      {"measurement": "fraction cleared during a 32-hour G1 arrest", "setting": "[1]", "value": "approximately 94%"},
      {"measurement": "terminal half-life", "setting": "[2]", "value": 7.5, "unit": "h"}
    ]},
    {"molecule": "N.N.O=C([O-])C1(C(=O)[O-])CCC1.[Pt+2]", "note": "[carboplatin]", "values": [
      {"measurement": "terminal half-life", "setting": "[2]", "value": 6, "unit": "h"}
    ]},
    {"molecule": "CN1CCN(c2ccc(Nc3ncc4cc5n(c4n3)C3(CCCCC3)CNC5=O)nc2)CC1", "note": "[G1T28, trilaciclib]", "values": [
      {"measurement": "clinical laboratory testing, vital signs, ECG, physical examination, body weight", "setting": "[3]; all treatment groups", "value": "no clinically relevant changes"},
      {"measurement": "most frequently reported TEAEs", "setting": "[3]; single IV infusion", "value": "headache and nausea"},
      {"measurement": "severe or life-threatening TEAEs", "setting": "[3]; single IV infusion", "value": "No TEAEs of severe or life-threatening intensity were reported"},
      {"measurement": "tolerability", "setting": "[3]; single IV infusion, all test doses", "value": "well tolerated"},
      {"measurement": "peripheral blood cell counts", "setting": "[3]; single dose, up to 14 days after infusion", "value": "did not significantly alter"},
      {"measurement": "long-term reconstitution of PB lineages by donor HSCs, primary transplantation", "setting": "HSCs; [7]", "value": "enhanced reconstitution of all lineages"},
      {"measurement": "reconstitution in secondary recipients", "setting": "HSCs; secondary transplantation 32 weeks after initial transplantation", "value": "significantly greater overall reconstitution"},
      {"measurement": "colony-forming cells surviving", "setting": "BM progenitors; 1 and 2 days after 5FU treatment", "value": "increased the number of colony-forming cells"},
      {"measurement": "PB count recovery", "setting": "BM progenitors; G1T28 30 minutes before single 5FU", "value": "significantly accelerated the PB count recovery"},
      {"measurement": "average number of HSC divisions", "setting": "BM HSCs; [8]", "value": "4.6 ± 0.4", "unit": "divisions"},
      {"measurement": "proliferation index (PI)", "setting": "BM HSCs; [8]", "value": "25.2 ± 4.7"},
      {"measurement": "average number of HSC divisions", "setting": "BM HSCs; [9]", "value": "2.4 ± 1.0", "unit": "divisions"},
      {"measurement": "proliferation index (PI)", "setting": "BM HSCs; [9]", "value": "6.2 ± 2.6"},
      {"measurement": "reduction in S/G2/M cell frequency of total BM cells", "setting": "human BM HSPCs", "value": 45, "unit": "%"},
      {"measurement": "increase in median survival over controls", "setting": "C57BL/6 mice; 5FU at 7-day intervals", "value": 55, "unit": "%"},
      {"measurement": "median survival", "setting": "C57BL/6 mice; 5FU at 7-day intervals", "value": 28, "unit": "days"},
      {"measurement": "increase in median survival over controls", "setting": "C57BL/6 mice; 5FU at 10-day intervals", "value": 125, "unit": "%"},
      {"measurement": "median survival", "setting": "C57BL/6 mice; 5FU at 10-day intervals", "value": 63, "unit": "days"},
      {"measurement": "survival protection", "setting": "C57BL/6 mice; 10-day assay, G1T28 30 minutes before each 5FU", "value": "Marked protection"},
      {"measurement": "survival protection over treatment at −30 min alone", "setting": "C57BL/6 mice; 10-day assay, G1T28 given twice, −24 h and −30 min", "value": "no additional protection"},
      {"measurement": "end of fast α-phase of elimination", "setting": "[4]; after end of infusion", "value": "approximately 4 h"},
      {"measurement": "end of β-phase of elimination", "setting": "[4]; after end of infusion", "value": "approximately 36 h"},
      {"measurement": "half-life", "setting": "[4]; human, plasma, intravenous", "value": "5.32 to 9.28", "unit": "h"},
      {"measurement": "Cmax", "setting": "[4]; [10]", "value": 1700, "unit": "ng/mL"},
      {"measurement": "half-life", "setting": "[4]; [10]", "value": "12.9 to 14.7", "unit": "h"},
      {"measurement": "Tmax", "setting": "[4]; human, plasma, iv", "value": "0.25 to 0.47", "unit": "h"},
      {"measurement": "contribution of the terminal phase to the effective half-life", "setting": "[4]; in vivo", "value": "15-20%"},
      {"measurement": "duration of reduction in EdU incorporation in HSCs before recovery", "setting": "murine HSPCs; [11]", "value": "up to 36 hours"},
      {"measurement": "time of minimum EdU incorporation and S/G2/M cell frequency in HSCs", "setting": "murine HSPCs; [11]", "value": 12, "unit": "h"},
      {"measurement": "EdU incorporation (S-phase cells) in all hematopoietic cell types", "setting": "murine HSPCs; single IP dose, 12 hours after treatment", "value": "dose-dependent reduction in EdU incorporation"}
    ]},
    {"molecule": "CN(C)C(=O)c1cc2cnc(Nc3ccc(N4CCNCC4)cn3)nc2n1C1CCCC1", "note": "[ribociclib, reference compound]", "values": [
      {"measurement": "survival in serial 5FU assay", "setting": "C57BL/6 mice", "value": "survival benefit"}
    ]},
    {"molecule": "CC(=O)c1c(C)c2cnc(Nc3ccc(N4CCNCC4)cn3)nc2n(C2CCCC2)c1=O", "note": "[palbociclib, reference compound]", "values": [
      {"measurement": "EC50", "setting": "[5]", "value": "> 2000", "unit": "nM"},
      {"measurement": "survival in serial 5FU assay", "setting": "C57BL/6 mice", "value": "survival benefit"}
    ]},
    {"molecule": "O=c1[nH]cc(F)c(=O)[nH]1", "note": "[5FU, 5-fluorouracil, reference compound]", "values": [
      {"measurement": "average number of HSC divisions", "setting": "BM HSCs; [9]", "value": "5.3 ± 0.5", "unit": "divisions"},
      {"measurement": "proliferation index (PI)", "setting": "BM HSCs; [9]", "value": "41.3 ± 5.4"},
      {"measurement": "plasma t1/2", "setting": "[6]", "value": "0.167 to 0.333", "unit": "h"}
    ]},
    {"molecule": "B1", "values": [
      {"measurement": "long-term HSC function, combined use of pegfilgrastim with G1T28", "setting": "HSCs; [7]", "value": "abolished the HSC protective effect of G1T28"},
      {"measurement": "long-term reconstitution of PB lineages by donor HSCs, primary transplantation", "setting": "HSCs; [7]", "value": "did not benefit long-term HSC function"},
      {"measurement": "survival in serial 5FU assay", "setting": "C57BL/6 mice", "value": "survival benefit"}
    ]}
  ]
}
